Screening data: PubChem, The Scripps Research Institute Molecular Screening Center
A selection: hits, their analogues and other compounds. The true share with any hit is near 1.8%.
NPY-Y1 antag: NPY-Y1 receptor antagonists, primary screen, cell-based. Neuropeptide Y receptor type 1 (Homo sapiens), P25929. inhibition, % at 3.6 µM. 200,000 compounds, 1% hits. HEK293-CNG Y1 cells, membrane potential fluorescence; NPY at EC95, then isoproterenol;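 active = inhibition above the campaign mean inhibition of all tested compounds plus 3 SD, cut at about 20% in these data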
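Material: HEK293 cells co-expressing NPY Y1 receptor and cyclic-nucleotide gated channel. Timing: compound incubation 1 h at room temperature, readout 45 min post-stimulation. Signal: fluorescence, membrane potential probe.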
NPY-Y2 PAM-ag: NPY-Y2 potentiators or agonists, primary screen, cell-based. Neuropeptide Y receptor type 2 (Homo sapiens), P49146. cells expressing NPY-Y2, potentiator/agonist read-out. activation, % at 3.6 µM. 220,000 compounds, 0.45% hits. AID 1359, 2008; in the data active = activation above about 27%;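 also: cells stimulated with NPY near EC25 plus isoproterenol at EC100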
Target sequence (P49146 whole entry, looked up): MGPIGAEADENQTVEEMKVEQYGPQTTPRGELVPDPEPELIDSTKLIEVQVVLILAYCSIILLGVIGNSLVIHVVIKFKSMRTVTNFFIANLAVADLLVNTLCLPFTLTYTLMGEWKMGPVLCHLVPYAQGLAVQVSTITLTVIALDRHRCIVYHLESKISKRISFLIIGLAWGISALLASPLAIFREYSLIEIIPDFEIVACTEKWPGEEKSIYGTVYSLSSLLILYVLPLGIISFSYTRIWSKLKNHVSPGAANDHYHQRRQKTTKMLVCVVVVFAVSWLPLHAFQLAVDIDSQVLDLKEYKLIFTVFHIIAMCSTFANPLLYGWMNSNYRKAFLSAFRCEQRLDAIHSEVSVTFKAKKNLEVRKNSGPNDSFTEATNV
NPY-Y1 PAM-ag: NPY-Y1 receptor potentiators or agonists, primary screen, cell-based | Neuropeptide Y receptor type 1 (Homo sapiens), P25929 | 220,000 compounds, 0.37% hits | NPY-Y1 expressing cells, potentiator/agonist activation | AID 1304, 2008 | activation, % at 3.6 µM; in the data active = activation above about 33%, passing the limit was not always enough;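 also: cells stimulated with NPY at EC10 then isoproterenol at EC100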
NPY Y2 blocker: NPY-Y2 receptor antagonists, primary screen, cell-based; 140,000 compounds, 0.99% hits; inhibition, % at 2.7 µM; Neuropeptide Y receptor type 2 (Homo sapiens), P49146; NPY-Y2 expressing cells, antagonist mode
NPY1 antag conf: NPY-Y1 receptor antagonists, retest of hits, confirmation, HEK293-CNG cells, membrane potential fluorescence, triplicate | inhibition, % at 3.6 µM | AID 1254, 2008 | cAMP; NPY challenge against isoproterenol-raised cAMP | shares compounds with NPY-Y1 antag | 1,200 compounds, 21% hits; in the data active = inhibition above about 20%
NPY2 antag ctr: NPY-Y2 receptor antagonists, selectivity check, confirmation, counter-screen for NPY-Y1 antagonist project, HEK293-CNG cells, membrane potential fluorescence, triplicate; shares compounds with NPY-Y1 antag; antagonism; cells given NPY, then isoproterenol; inhibition, % at 3.6 µM; 1,200 compounds, 28% hits
Each line names hits and unclear results; the compound was inactive in the other large screens (follow-up assays come after a bar, where shown). Rule as the data show it, unless noted: active = inhibition above about 17%; inactive = the rest.

O=C(Nc1ccc2c(c1)OCO2)C1CCN(C(=O)c2ccc(Br)cc2)CC1	NPY-Y1 antag 33 (no result: NPY Y2 blocker) | NPY1 antag conf inactive | NPY2 antag ctr inactive
CC12COC3(C(=O)Nc4ccc5ccccc5c4)CC1CCC32C (stereo not given)	NPY-Y1 antag 23 (no result: NPY Y2 blocker) | NPY1 antag conf inactive | NPY2 antag ctr 24
CCC1(C)Cc2ccccc2-c2[nH][nH]c(=O)c21 (stereo not given)	NPY-Y1 antag 55 (no result: NPY Y2 blocker) | NPY1 antag conf inactive | NPY2 antag ctr inactive
COc1ccccc1NS(=O)(=O)c1ccc(O)c(NC(=S)NCC2CCCO2)c1 (stereo not given)	none (no result: NPY-Y1 antag, NPY Y2 blocker)
COc1ccccc1Nc1nc(N)nc(CN2CCC(Cc3ccccc3)CC2)n1	NPY-Y1 antag 25.1 | NPY1 antag conf inactive | NPY2 antag ctr 22.2
O=C(c1ccc2c(c1)OCO2)N(CC1CCCO1)C1(C(=O)NC2CCCC2)CCCCC1 (stereo not given)	NPY-Y1 antag 30 | NPY1 antag conf inactive | NPY2 antag ctr inactive
COc1ccc(C(=O)Nc2cccc3cccnc23)cc1OC	none
Cc1ccc(Nc2nc(N)nc(CSc3ncccn3)n2)cc1	none
O=C(CSc1nnc(COc2ccccc2)o1)N1CCN(c2ccccc2)CC1	none
COc1ccccc1/C=C/C(=O)OCC(=O)NCCC1=CCCCC1	none (no result: NPY Y2 blocker)
CN(C)CCN(C(=O)c1ccc(S(=O)(=O)N(C)c2ccccc2)cc1)c1nc2cc3c(cc2s1)OCCO3	none (no result: NPY-Y1 antag, NPY Y2 blocker)
Brc1csc(/C=N/Nc2nc3ccccc3s2)c1	none
COc1ccc(OC)c(NS(=O)(=O)c2ccc(N3CCCC3=O)cc2)c1	NPY-Y1 antag 44 | NPY1 antag conf inactive | NPY2 antag ctr inactive
CCN(Cc1ccncc1)C(=O)c1ccccc1NS(=O)(=O)c1ccc(Br)cc1	none (no result: NPY-Y1 antag, NPY Y2 blocker)
Clc1ccc(-c2csc(Nc3ccccc3)[n+]2Cc2ccco2)c(Cl)c1	NPY-Y1 antag 32 (no result: NPY Y2 blocker) | NPY1 antag conf 23 | NPY2 antag ctr inactive
CN(CCC#N)C(=S)Nc1ccc(S(=O)(=O)N2CCOCC2)cc1	none (no result: NPY Y2 blocker)
COc1ccccc1NC(=S)N(Cc1ccccc1)Cc1cccs1	NPY-Y1 antag 27 (no result: NPY Y2 blocker) | NPY1 antag conf inactive | NPY2 antag ctr inactive
CCOc1ccc(-n2c(-c3ccccc3)c[n+]3c2CCCCC3)cc1	NPY-Y1 antag 24.3 | NPY1 antag conf inactive | NPY2 antag ctr 17.1
COCCOC(=O)c1[nH]c2c(c1C)C(=O)CC(c1cccs1)C2 (stereo not given)	none (no result: NPY Y2 blocker)
COCCN(C(=S)Nc1ccccc1OC)C(C)c1cccs1 (stereo not given)	none
O=C(COc1ccccc1Cl)c1ccc2c(c1)CCCC2	NPY-Y1 antag 20.7 | NPY1 antag conf inactive | NPY2 antag ctr inactive
Cc1onc(C(=O)N2C(C)CCCC2C)c1[N+](=O)[O-] (stereo not given)	none
C/C(=N\Nc1nc2ccccc2[nH]1)c1cc2ccccc2o1	NPY-Y1 antag 33.1 | NPY1 antag conf inactive | NPY2 antag ctr 17.4
CCNc1nc(NCC)nc(SCCOC(=O)c2ccccc2)n1	none
O=C(NC(NC(=S)Nc1c(Cl)cccc1Cl)C(Cl)(Cl)Cl)OCc1ccccc1 (stereo not given)	NPY-Y1 antag 21.7 | NPY1 antag conf inactive | NPY2 antag ctr inactive
CCCCOC(=O)c1ccc(NC(=O)c2c(Cl)ccc(Cl)c2OC)cc1	NPY-Y1 antag 24 | NPY1 antag conf inactive | NPY2 antag ctr inactive
CCOc1ccc(S(=O)(=O)Nc2cc(OC)ccc2OC)cc1	NPY-Y1 antag 27 | NPY1 antag conf inactive | NPY2 antag ctr inactive
N=c1c2c3c(sc2ncn1Nc1ccccc1)CCC3	none (no result: NPY-Y1 antag, NPY Y2 blocker)
O=C(Nc1ccc(C(=O)N2CCCC2)cc1)c1ccccc1F	none
CCc1nc(N[C@@H](CC(C)C)C(=O)O)c2oc3ccccc3c2n1	NPY-Y1 antag 25.8 | NPY1 antag conf inactive | NPY2 antag ctr 22.8
COc1ccc(C)cc1N(C(=O)c1ccc(F)cc1)c1nc2ccccc2s1	NPY-Y1 antag 22 | NPY1 antag conf inactive | NPY2 antag ctr inactive
COC(=O)CSc1nc(N)c2c3c(sc2n1)CCCC3	none
